Source: ChEMBL document CHEMBL1155468, “Syntheses and evaluation of anticonvulsant profile and teratogenicity of novel amide derivatives of branched aliphatic carboxylic acids with 4-aminobenzensulfonamide” (J Med Chem, 2010)
Active and inactive are the calls of the source. The calls are words filed in the database; no cut-off is given here.

Assays:
Mus musculus [1] = experiment: Anticonvulsant activity in CF1 albino mouse assessed as inhibition of subcutaneous pentylenetetrazole-induced seizures at 30 mg/kg, ip after 0.5 hrs; format: functional, organism-based; set-up: dose 30 mg/kg
Method in brief: (§1)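 Adult male CF no. 1 albino mice (18-25 g) dosed ip with compound suspended in 0.5% methylcellulose (0.01 mL/g). Convulsant: pentylenetetrazol dissolved in 0.9% saline as a 0.85% solution for mice, given subcutaneously.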

Mus musculus [2] = experiment: Anticonvulsant activity in CF1 albino mouse assessed as inhibition of subcutaneous pentylenetetrazole-induced seizures at 100 mg/kg, ip after 0.5 hrs; format: functional, organism-based; set-up: dose 100 mg/kg; method in brief: as §1
Mus musculus [3] = experiment: Anticonvulsant activity in CF1 albino mouse assessed as inhibition of subcutaneous pentylenetetrazole-induced seizures at 300 mg/kg, ip after 0.5 hrs; format: functional, organism-based; set-up: dose 300 mg/kg; method in brief: as §1
Mus musculus [4] = experiment: Anticonvulsant activity in CF1 albino mouse assessed as inhibition of subcutaneous pentylenetetrazole-induced seizures at 30 mg/kg, ip after 4 hrs; format: functional, organism-based; set-up: dose 30 mg/kg; method in brief: as §1
Mus musculus [5] = experiment: Anticonvulsant activity in CF1 albino mouse assessed as inhibition of subcutaneous pentylenetetrazole-induced seizures at 100 mg/kg, ip after 4 hrs; format: functional, organism-based; set-up: dose 100 mg/kg; method in brief: as §1
Mus musculus [6] = experiment: Teratogenic effect in SWV mouse assessed as resorptions at 486 mg/kg, ip administered on morning of day 8 of gestation; format: toxicity, organism-based; set-up: dose 486 mg/kg, route intraperitoneal; settings: in vivo
Method in brief: (§2)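 SWV inbred mice: two-month-old nulligravid females mated overnight with males and checked for vaginal plugs next morning; gestation onset taken as 10 p.m. the previous night. On gestation day 8.5 each dam got one ip injection, 0.55–2.7 mmol/kg, in 25% aqueous Cremophor EL (vehicle controls dosed alike), 10 μL/g body weight. Litters and implants tallied; resorptions and live fetuses reported as counts with percentages.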

Mus musculus [7] = experiment: Teratogenic effect in SWV mouse assessed as resorptions at 294 mg/kg, ip administered on morning of day 8 of gestation; format: toxicity, organism-based; set-up: dose 294 mg/kg, route intraperitoneal; settings: in vivo; method in brief: as §2
Mus musculus [8] = experiment: Teratogenic effect in SWV mouse assessed as resorptions at 148 mg/kg, ip administered on morning of day 8 of gestation; format: toxicity, organism-based; set-up: dose 148 mg/kg, route intraperitoneal; settings: in vivo; method in brief: as §2
Mus musculus [9] = experiment: Teratogenic effect in SWV mouse assessed as fetuses with neural tube deffects at 486 mg/kg, ip administered on morning of day 8 of gestation; format: toxicity, organism-based; set-up: dose 486 mg/kg, route intraperitoneal; settings: in vivo
Method in brief: (§3)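 Two-month-old nulligravid SWV females were mated overnight and checked for vaginal plugs the next morning; gestation onset was set at 10 p.m. the previous night. On gestation day 8.5, each dam received a single ip injection (0.55-2.7 mmol/kg range) or vehicle (25% aqueous Cremophor EL) at 10 μL/g body weight. Litters were scored for implants, resorptions, live and dead fetuses, and fetuses with neural tube defects.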

Mus musculus [10] = experiment: Teratogenic effect in SWV mouse assessed as fetuses with neural tube deffects at 294 mg/kg, ip administered on morning of day 8 of gestation; format: toxicity, organism-based; set-up: dose 294 mg/kg, route intraperitoneal; settings: in vivo; method in brief: as §3
Mus musculus [11] = experiment: Teratogenic effect in SWV mouse assessed as fetuses with neural tube deffects at 148 mg/kg, ip administered on morning of day 8 of gestation; format: toxicity, organism-based; set-up: dose 148 mg/kg, route intraperitoneal; settings: in vivo; method in brief: as §3
Mus musculus [12] = experiment: Teratogenic effect in SWV mouse assessed as live fetuses at 486 mg/kg, ip administered on morning of day 8 of gestation; format: toxicity, organism-based; set-up: dose 486 mg/kg, route intraperitoneal; settings: in vivo; method in brief: as §2
Mus musculus [13] = experiment: Teratogenic effect in SWV mouse assessed as live fetuses at 294 mg/kg, ip administered on morning of day 8 of gestation; format: toxicity, organism-based; set-up: dose 294 mg/kg, route intraperitoneal; settings: in vivo; method in brief: as §3
Mus musculus [14] = experiment: Teratogenic effect in SWV mouse assessed as live fetuses at 148 mg/kg, ip administered on morning of day 8 of gestation; format: toxicity, organism-based; set-up: dose 148 mg/kg, route intraperitoneal; settings: in vivo; method in brief: as §3
Mus musculus [15] = experiment: Anticonvulsant activity in CF1 albino mouse assessed as inhibition of maximal electroshock-induced seizures at 30 mg/kg, ip after 0.5 hrs; format: functional, organism-based; set-up: dose 30 mg/kg
Method in brief: (§4)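 Test compounds suspended in 0.5% methylcellulose and given ip to adult male CF no. 1 albino mice (18-25 g) at 0.01 mL/g body weight before maximal electroshock challenge.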

Mus musculus [16] = experiment: Anticonvulsant activity in CF1 albino mouse assessed as inhibition of maximal electroshock-induced seizures at 100 mg/kg, ip after 0.5 hrs; format: functional, organism-based; set-up: dose 100 mg/kg; method in brief: as §4
Mus musculus [17] = experiment: Anticonvulsant activity in CF1 albino mouse assessed as inhibition of maximal electroshock-induced seizures at 300 mg/kg, ip after 0.5 hrs; format: functional, organism-based; set-up: dose 300 mg/kg; method in brief: as §4
Mus musculus [18] = experiment: Anticonvulsant activity in CF1 albino mouse assessed as inhibition of maximal electroshock-induced seizures at 30 mg/kg, ip after 4 hrs; format: functional, organism-based; set-up: dose 30 mg/kg; method in brief: as §4
Mus musculus [19] = experiment: Anticonvulsant activity in CF1 albino mouse assessed as inhibition of maximal electroshock-induced seizures at 100 mg/kg, ip after 4 hrs; format: functional, organism-based; set-up: dose 100 mg/kg; method in brief: as §4
Mus musculus [20] = experiment: Anticonvulsant activity in CF1 albino mouse assessed as inhibition of maximal electroshock-induced seizures at 300 mg/kg, ip after 4 hrs; format: functional, organism-based; set-up: dose 300 mg/kg; method in brief: as §4
Mus musculus [21] = experiment: Anticonvulsant activity in CF1 albino mouse assessed as inhibition of subcutaneous pentylenetetrazole-induced seizures at 300 mg/kg, ip after 4 hrs; format: functional, organism-based; set-up: dose 300 mg/kg; method in brief: as §1
Mus musculus [22] = experiment: Neurotoxicity in CF1 albino mouse assessed as motor impairment at 30 mg/kg, ip after 0.5 hrs; format: toxicity, organism-based; set-up: dose 30 mg/kg, route intraperitoneal; settings: in vivo
Mus musculus [23] = experiment: Neurotoxicity in CF1 albino mouse assessed as motor impairment at 100 mg/kg, ip after 0.5 hrs; format: toxicity, organism-based; set-up: dose 100 mg/kg, route intraperitoneal; settings: in vivo
Mus musculus [24] = experiment: Neurotoxicity in CF1 albino mouse assessed as motor impairment at 300 mg/kg, ip after 0.5 hrs; format: toxicity, organism-based; set-up: dose 300 mg/kg, route intraperitoneal; settings: in vivo
Mus musculus [25] = experiment: Neurotoxicity in CF1 albino mouse assessed as motor impairment at 30 mg/kg, ip after 4 hrs; format: toxicity, organism-based; set-up: dose 30 mg/kg, route intraperitoneal; settings: in vivo
Mus musculus [26] = experiment: Neurotoxicity in CF1 albino mouse assessed as motor impairment at 100 mg/kg, ip after 4 hrs; format: toxicity, organism-based; set-up: dose 100 mg/kg, route intraperitoneal; settings: in vivo
Mus musculus [27] = experiment: Neurotoxicity in CF1 albino mouse assessed as motor impairment at 300 mg/kg, ip after 4 hrs; format: toxicity, organism-based; set-up: dose 300 mg/kg, route intraperitoneal; settings: in vivo
Rattus norvegicus [28] = species: Rattus norvegicus; experiment: Protective index, ratio of TD50 for rat to ED50 for maximal electroshock-induced rat seizure model
Rattus norvegicus [29] = experiment: Neurotoxicity in Sprague-Dawley rat assessed as motor impairment at 30 mg/kg, po after 0.25 to 4 hrs; settings: in vivo
Rattus norvegicus [30] = experiment: Anticonvulsant activity in po dosed rat assessed as inhibition of maximal electroshock-induced seizures
Rattus norvegicus [31] = experiment: Anticonvulsant activity in Sprague-Dawley rat assessed as inhibition of maximal electroshock-induced seizures at 30 mg/kg, po after 1 hr
Rattus norvegicus [32] = experiment: Anticonvulsant activity in Sprague-Dawley rat assessed as inhibition of maximal electroshock-induced seizures at 30 mg/kg, po after 2 hrs
Rattus norvegicus [33] = experiment: Anticonvulsant activity in Sprague-Dawley rat assessed as inhibition of maximal electroshock-induced seizures at 30 mg/kg, po after 4 hrs
Rattus norvegicus [34] = experiment: Anticonvulsant activity in Sprague-Dawley rat assessed as inhibition of maximal electroshock-induced seizures at 30 mg/kg, po after 30 mins
Mus musculus [35] = experiment: Teratogenic effect in SWV mouse assessed as resorptions at 325 mg/kg, ip administered on morning of day 8 of gestation; format: toxicity, organism-based; set-up: dose 325 mg/kg, route intraperitoneal; settings: in vivo
Mus musculus [36] = experiment: Teratogenic effect in SWV mouse assessed as resorptions at 164 mg/kg, ip administered on morning of day 8 of gestation; format: toxicity, organism-based; set-up: dose 164 mg/kg, route intraperitoneal; settings: in vivo
Mus musculus [37] = experiment: Teratogenic effect in SWV mouse assessed as fetuses with neural tube deffects at 325 mg/kg, ip administered on morning of day 8 of gestation; format: toxicity, organism-based; set-up: dose 325 mg/kg, route intraperitoneal; settings: in vivo
Mus musculus [38] = experiment: Teratogenic effect in SWV mouse assessed as fetuses with neural tube deffects at 164 mg/kg, ip administered on morning of day 8 of gestation; format: toxicity, organism-based; set-up: dose 164 mg/kg, route intraperitoneal; settings: in vivo
Mus musculus [39] = experiment: Teratogenic effect in SWV mouse assessed as live fetuses at 325 mg/kg, ip administered on morning of day 8 of gestation; format: toxicity, organism-based; set-up: dose 325 mg/kg, route intraperitoneal; settings: in vivo
Mus musculus [40] = experiment: Teratogenic effect in SWV mouse assessed as live fetuses at 164 mg/kg, ip administered on morning of day 8 of gestation; format: toxicity, organism-based; set-up: dose 164 mg/kg, route intraperitoneal; settings: in vivo
Rattus norvegicus [41] = experiment: Anticonvulsant activity in Sprague-Dawley rat assessed as inhibition of maximal electroshock-induced seizures at 30 mg/kg, po after 15 mins

Row | SMILES | Activity (Mus musculus [1]) | Activity (Mus musculus [4]) | Activity (Mus musculus [5]) | Activity (Mus musculus [15]) | Activity (Mus musculus [16]) | Activity (Mus musculus [17]) | Activity (Mus musculus [18]) | Activity (Mus musculus [19]) | Activity (Mus musculus [20]) | Activity (Mus musculus [21]) | Activity (Mus musculus [22]) | Activity (Mus musculus [23]) | Activity (Mus musculus [25]) | Activity (Mus musculus [26]) | Ratio TD50/ED50 (Rattus norvegicus [28]) | Activity (Rattus norvegicus [29]) | ED50 (Rattus norvegicus [30]) | Activity (Rattus norvegicus [31]) | Activity (Rattus norvegicus [33]) | Activity (Rattus norvegicus [34]) | further results
1 | CCC(C)CC(=O)Nc1ccc(S(N)(=O)=O)cc1 (stereo unspecified) | inactive | inactive | inactive | inactive | inactive | inactive | inactive | inactive | inactive | inactive | Non-toxic | Non-toxic | Non-toxic | Non-toxic | >30.4 | Non-toxic | 16.4 mg/kg | Active | Active | Active | Activity (Mus musculus [2]): inactive; Activity (Mus musculus [3]): inactive; Activity (Mus musculus [6]): 68%; Activity (Mus musculus [7]): 32.5%; Activity (Mus musculus [8]): 10.6%; Activity (Mus musculus [9]): 9.4%; Activity (Mus musculus [10]): 9.9%; Activity (Mus musculus [11]): 1.1%; Activity (Mus musculus [12]): 32%; Activity (Mus musculus [13]): 67.5%; Activity (Mus musculus [14]): 89.4%; Activity (Mus musculus [24]): Non-toxic; Activity (Mus musculus [27]): Non-toxic; Activity (Rattus norvegicus [32]): Active
2 | CCCCC(CC)C(=O)Nc1ccc(S(N)(=O)=O)cc1 (stereo unspecified) | inactive | inactive | inactive | inactive | Active | Active | inactive | Active | Active | inactive | Non-toxic | Non-toxic | Non-toxic | Non-toxic | >21 | Non-toxic | 23.9 mg/kg | Active | Active | inactive | Activity (Mus musculus [35]): 74.2%; Activity (Mus musculus [36]): 19.2%; Activity (Mus musculus [37]): 14.7%; Activity (Mus musculus [38]): 5.2%; Activity (Mus musculus [39]): 25.8%; Activity (Mus musculus [40]): 80.8%; Activity (Rattus norvegicus [41]): inactive
